{"source": "paper PMC11645202", "about": "(Bioorganic & medicinal chemistry, 2024)", "key": {"A-10 cells [1]": {"system": "A-10 cells", "conditions": "read-out: A-10 EC50 (cellular microtubule loss); cited from earlier work"}, "[2]": {"system": "MCF-7 human breast carcinoma cells", "conditions": "read-out: MCF-7 IC50; inhibition of growth; cited from earlier work"}, "tubulin [3]": {"system": "tubulin", "conditions": "compound 5 μM, cited from earlier work"}, "[4]": {"system": "pancreatic cancer cells (MiaPaca-2)", "test": "Cytotoxicity in pancreatic cancer cells, Promega CellTiter assay kit", "assay_type": "cell-based"}, "tubulin [5]": {"system": "tubulin", "test": "Inhibition of tubulin polymerization", "assay_type": "biochemical", "conditions": "for IC50: read-out: Tubulin Assembly IC50, tubulin at 10 μM"}, "A-10 cells [6]": {"system": "A-10 cells", "test": "Cellular microtubule loss by indirect immunofluorescence", "assay_type": "cell-based", "conditions": "20 μM compound 8c; 15 μM compound 13; 2.5 μM compound 18 (Figure 5)"}, "[7]": {"system": "MCF-7 human breast carcinoma cells", "test": "MCF-7 cell proliferation assay", "assay_type": "cell-based", "method_in_brief": "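MCF-7 human breast carcinoma cells grown 24 h without drug, then 48 h with varying concentrations of test compound. Growth read as total cell protein by sulforhodamine B staining; IC50 taken as concentration inhibiting cell growth.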"}, "[8]": {"system": "colon cancer cell line HCT-16", "test": "Cytotoxicity in colon cancer cells, Promega CellTiter assay kit", "assay_type": "cell-based"}}, "note": "Like-named read-outs stand apart in the source and are kept apart here. Marks after values point to notes of the source that are not given here."}
{"smiles": "COc1ccc(/C=C\\c2cc(OC)c(OC)c(OC)c2)cc1O", "note": "[CA-4, Combretastatin A-4]", "values": [{"measurement": "EC50", "setting": "A-10 cells [1]", "value": "< 25", "unit": "nM"}, {"measurement": "IC50", "setting": "[2]", "value": "32 ± 20", "unit": "nM"}]}
{"smiles": "COc1ccc(/C=C\\c2cc(OC)c(OC)c(OC)c2)cc1B(O)O", "note": "[Compound 1]", "values": [{"measurement": "IC50", "setting": "[2]", "value": "17 ± 5", "unit": "nM"}, {"measurement": "[3H]Colchicine Binding inhibition", "setting": "tubulin [3]; tubulin 1 μM, [3H]colchicine 5 μM", "value": "79 ± 2^e %"}]}
{"smiles": "COc1cc(/C=C\\c2ccccc2B(O)O)cc(OC)c1OC", "note": "[Compound 8a, {2-[(Z)-2-(3,4,5-trimethoxyphenyl)vinyl]phenyl}boronic acid]", "values": [{"measurement": "activity in MiaPaca-2 (in words)", "setting": "[4]", "value": "potency comparable to that of CA-4 and phenstatin"}, {"measurement": "IC50", "setting": "tubulin [5]", "value": "> 40000", "unit": "nM"}]}
{"smiles": "COc1cc(/C=C\\c2ccc(B(O)O)cc2)cc(OC)c1OC", "note": "[Compound 8c, {4-[(Z)-2-(3,4,5-trimethoxyphenyl)vinyl]phenyl}boronic acid]", "values": [{"measurement": "effects on interphase microtubules in A-10 cells", "setting": "A-10 cells [6]", "value": "disrupted microtubules and loss of the microtubule network"}]}
{"smiles": "COc1cc(/C=C\\c2cnc(OC)c(B(O)O)c2)cc(OC)c1OC", "note": "[Compound 13, {2-Methoxy-5-[(Z)-2-(3,4,5-trimethoxyphenyl)vinyl]pyridin-3-yl}boronic acid]", "values": [{"measurement": "lower potency compared to 1 in inhibiting tubulin polymerization", "setting": "tubulin [5]; relative to compound 1", "value": 20, "unit": "fold"}, {"measurement": "effects on interphase microtubules in A-10 cells", "setting": "A-10 cells [6]", "value": "disrupted microtubules and loss of the microtubule network"}, {"measurement": "cytotoxicity in MCF-7 cells (in words)", "setting": "[7]", "value": "mid-nanomolar cytotoxicity"}, {"measurement": "lower activity compared to 1 in inhibition of MCF-7 cell proliferation", "setting": "[7]; relative to compound 1", "value": 23, "unit": "fold"}, {"measurement": "IC50", "setting": "[8]; HCT16, read-out: IC50 in HCT-16", "value": "< 5000", "unit": "nM"}]}
{"smiles": "COc1ccc(C(=O)c2cc(OC)c(OC)c(OC)c2)cc1B(O)O", "note": "[Compound 18, [2-Methoxy-5-(3,4,5-trimethoxybenzoyl)phenyl]boronic acid]", "values": [{"measurement": "activity in MiaPaca-2 (in words)", "setting": "[4]", "value": "potency comparable to that of CA-4 and phenstatin"}, {"measurement": "effects on interphase microtubules in A-10 cells", "setting": "A-10 cells [6]", "value": "disrupted microtubules and loss of the microtubule network"}, {"measurement": "cytotoxicity in MCF-7 cells (in words)", "setting": "[7]", "value": "mid-nanomolar cytotoxicity"}]}
{"smiles": "COc1cc(C(=O)c2cnc(OC)c(B(O)O)c2)cc(OC)c1OC", "note": "[Compound 22, [2-Methoxy-5-(3,4,5-trimethoxybenzoyl)pyridin-3-yl]boronic acid]", "values": [{"measurement": "activity in MiaPaca-2 (in words)", "setting": "[4]", "value": "dramatically reduced activity"}, {"measurement": "IC50", "setting": "tubulin [5]", "value": "> 40000", "unit": "nM"}, {"measurement": "activity (in words)", "setting": "tubulin [5]; tubulin-based assays", "value": "no activity"}, {"measurement": "activity in HCT-16 (in words)", "setting": "[8]", "value": "dramatically reduced activity"}]}
{"smiles": "COc1ccc(C(=O)c2cc(OC)c(OC)c(OC)c2)cc1O", "note": "[Phenstatin, reference compound]", "values": [{"measurement": "IC50", "setting": "[2]", "value": "440 ± 70", "unit": "nM"}, {"measurement": "[3H]Colchicine Binding inhibition", "setting": "tubulin [3]", "value": "86^f %"}]}
